Test results: ChEMBL document CHEMBL1150421, “Synthesis and analgesic/anti-inflammatory evaluation of fused heterocyclic ring systems incorporating phenylsulfonyl moiety” (2008)

Experiments:
[1] = tested on: Mus musculus; experiment: Analgesic activity in Albino mouse at 50 mg/kg, po assessed as thermal stimuli reaction time change after 30 mins by hot plate method relative to basal level; assay type: functional
In short: (§1)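 Hot-plate at 52 °C ± 0.1 °C with a 60 s cut-off, six mice per group. Dosing was oral, 50 mg/kg in 2% Tween 80. Latency to paw licking or jumping was recorded before dosing and at 0.5, 1 and 2 h. Results are given as % change from the pre-drug value, with one-way ANOVA and Duncan's test (P < 0.05).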

[2] = tested on: Mus musculus; experiment: Analgesic activity in Albino mouse at 50 mg/kg, po assessed as thermal stimuli reaction time change after 1 hr by hot plate method relative to basal level; assay type: functional; in short: as §1
[3] = tested on: Mus musculus; experiment: Analgesic activity in Albino mouse at 50 mg/kg, po assessed as thermal stimuli reaction time change after 2 hrs by hot plate method relative to basal level; assay type: functional; in short: as §1
[4] = tested on: Mus musculus; experiment: Analgesic activity against visceral pain in Albino mouse assessed as acetic acid-induced writhing at 50 mg/kg, po after 30 mins; assay type: functional
In short: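 Mice (20–25 g, acclimatized 1 week, 12 h light/dark, 21–23 °C) given compound orally at 50 mg/kg as a suspension in 2% Tween 80. Negative controls got water in Tween 80. Visceral pain measured as acetic acid-induced writhing; indomethacin 50 mg/kg was the reference.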

[5] = tested on: Rattus norvegicus; experiment: Antiinflammatory activity in Albino rat assessed as inhibition of carrageenan-induced edema at 50 mg/kg, po after 1 hr
[6] = tested on: Rattus norvegicus; experiment: Antiinflammatory activity in Albino rat assessed as inhibition of carrageenan-induced edema at 50 mg/kg, po after 2 hrs
[7] = tested on: Rattus norvegicus; experiment: Antiinflammatory activity in Albino rat assessed as inhibition of carrageenan-induced edema at 50 mg/kg, po after 3 hrs
[8] = tested on: Rattus norvegicus; experiment: Antiinflammatory activity in Albino rat assessed as inhibition of carrageenan-induced edema at 50 mg/kg, po after 4 hrs
[9] = tested on: Rattus norvegicus; experiment: Antiinflammatory activity in Albino rat assessed as inhibition of carrageenan-induced edema at 50 mg/kg, po after 5 hrs
[10] = tested on: Rattus norvegicus; experiment: Antiinflammatory activity in Albino rat assessed as inhibition of carrageenan-induced edema at 50 mg/kg, po after 6 hrs
[11] = tested on: Mus musculus; experiment: Analgesic activity in Albino mouse at 50 mg/kg, po assessed as thermal stimuli reaction time change after 30 mins by hot plate method relative to indomethacin; assay type: functional
[12] = tested on: Mus musculus; experiment: Analgesic activity in Albino mouse at 50 mg/kg, po assessed as thermal stimuli reaction time change after 1 hr by hot plate method relative to indomethacin; assay type: functional
[13] = tested on: Mus musculus; experiment: Analgesic activity in Albino mouse at 50 mg/kg, po assessed as thermal stimuli reaction time change after 2 hrs mins by hot plate method relative to indomethacin; assay type: functional
[14] = tested on: Mus musculus; experiment: Analgesic activity against visceral pain in Albino mouse assessed as acetic acid-induced writhing at 50 mg/kg, po after 30 mins relative to indomethacin; assay type: functional

SMILES | Activity [1] [%] | Activity [2] [%] | Activity [3] [%] | Activity [4] [%] | inhibition in vivo at 50 mg/kg [5] [%] | inhibition in vivo at 50 mg/kg [6] [%] | inhibition in vivo at 50 mg/kg [7] [%] | inhibition in vivo at 50 mg/kg [8] [%] | inhibition in vivo at 50 mg/kg [9] [%] | inhibition in vivo at 50 mg/kg [10] [%] | Activity [11] | Activity [12] | Activity [13] | Activity [14]
COc1ccc2c(c1)c(CC(=O)O)c(C)n2C(=O)c1ccc(Cl)cc1 [INDOMETHACIN] | 43 | 77.2 | 81 | 85.8 | 77 | 56 | 44 | 28.7 | 28.4 | 50 |  |  |  | 
O=S(=O)(c1ccccc1)c1cnc2cc(-c3ccc(Cl)cc3)nn2c1-c1ccc(Br)cc1 | 33 | 72.2 | 51.8 | 66.7 | 24.2 | 24.7 | 24.8 | 18.6 | 13.8 | 13.2 | 0.77 | 0.93 | 0.63 | 0.77
Cc1ccc(-c2c(S(=O)(=O)c3ccccc3)cnc3cc(-c4ccc(Br)cc4)nn23)cc1 | 29 | 56.4 | 56.4 | 65.2 | 74.1 | 72.6 | 69.2 | 26.6 | 31.7 | 54.3 | 0.67 | 0.73 | 0.7 | 0.76
Cc1cc2ncc(S(=O)(=O)c3ccccc3)c(-c3ccc(Br)cc3)n2n1 | 27 | 44.1 | 39.7 | 56.4 | 7.4 | 5.2 | 4.4 | 0 | 0 | 0 | 0.63 | 0.57 | 0.49 | 0.65
Cc1ccc(-c2c(S(=O)(=O)c3ccccc3)cnc3ncnn23)cc1 | 7.1 | 5.3 | 0 |  | 7.5 | 5.2 | 4.4 | 3.3 | 2.4 | 1.9 | 0.16 | 0.06 | 0 | 0
O=S(=O)(c1ccccc1)c1cnc2ncnn2c1-c1ccc(Br)cc1 | 5.4 | 6.8 | 5.4 | 10.8 | 2.2 | 4.2 | 1.6 | 1.3 | 0.8 | 0.9 | 0.12 | 0.08 | 0.06 | 0.12
Cc1ccc(-c2c(S(=O)(=O)c3ccccc3)cnc3cc(C)nn23)cc1 | 16 | 16 | 5.3 | 30 | 25.8 | 25.2 | 23.2 | 14 | 8.1 | 8.7 | 0.37 | 0.21 | 0.07 | 0.35
Cc1ccc(-c2cc3ncc(S(=O)(=O)c4ccccc4)c(-c4ccc(C)cc4)n3n2)cc1 | 25 | 67.1 | 57.5 | 74.4 | 54.6 | 42.6 | 31.2 | 20 | 17 | 11.6 | 0.58 | 0.87 | 0.71 | 0.86
Cc1ccc(-c2c(S(=O)(=O)c3ccccc3)cnc3cc(-c4ccccc4)nn23)cc1 | 15.2 | 18.6 | 15.2 | 28 | 42.5 | 41 | 36.4 | 22.6 | 28.2 | 15.5 | 0.35 | 0.24 | 0.19 | 0.32
Cc1ccc(-c2c(S(=O)(=O)c3ccccc3)cnc3c(Br)c(-c4ccccc4)nn23)cc1 | 43.8 | 78 | 68.4 | 85.6 | 65.5 | 61 | 54.8 | 12.5 | 0 | 6.6 | 1.02 | 1.02 | 0.84 | 0.99
Cc1ccc(-c2c(S(=O)(=O)c3ccccc3)cnc3nc4ccccc4n23)cc1 | 9.2 | 23 | 21.5 | 9.1 | 7.3 | 5 | 4.2 | 0 | 0 | 0 | 0.21 | 0.3 | 0.26 | 0.1
